Measured values taken from article PMC11542020 (Blood Cancer Journal, 2024).
pIC50: −log10 of the molar value. Read-outs that look alike come from different tables or passages of the source.

Legend:
T-ALL PDX (ALL-8) [1] = conditions: OBI-3424 2.5 mg/kg, PR-104 200 mg/kg; cited from earlier work
T-ALL PDX (ALL-31) [2] = conditions: OBI-3424 2.5 mg/kg, PR-104 200 mg/kg; cited from earlier work
T-ALL PDX (ALL-8) [3] = test: In vivo relapsed/refractory therapy comparison; design: species or system human
[4] = ACHM-025 tolerability in naïve immunodeficient mice; format: in vivo, mouse; conditions: 25 mg/kg via IP weekly ×3
T-ALL PDX (ALL-8) [5] = test: Minimal residual disease; format: in vivo, human; conditions: not within the quantitative range of the assay
[6] = ACHM-025 pharmacokinetic analysis of murine plasma; format: in vivo; conditions: female, NSG, mouse, ip, 25 mg/kg, across the dose levels 5, 10, 25 mg/kg IP
Plasma protein binding [7] = format: in vitro ADME; conditions: human
T-ALL PDX (ALL-8) [8] = test: In vivo consolidation therapy comparison, ALL-8 in NSG mice; design: species or system human
Outline: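 ALL-8-engrafted mice received test compound 5 mg/kg IP on Days 0 and 7, alone or with Ara-C and 6-mercaptopurine (each 12.5 mg/kg IP, Days 0–4 and 7–11). Comparators were cyclophosphamide (75 mg/kg IP, Days 0 and 7) and vehicle. Human CD45⁺ in PB was tracked over time. At Day 28, or at event for vehicle, PB, BM and spleen were assessed as % huCD45⁺ of mouse CD45⁺ (3 mice).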

ALL-11/EV [9] = test: Ex vivo cytotoxicity assay on ALL-11 PDX empty vector; format: cell-based; conditions: Homo sapiens, 48 h
Outline: (§1)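 Patient-derived xenograft leukemia cells were cultured ex vivo in AIM V medium at a density optimized for each xenograft (1–5 × 10⁶ cells per mL). ALL-11 cells were lentivirally transduced with AKR1C3 or with empty vector. Viability was read by resazurin or CellTiter-Glo. IC₅₀ was interpolated from nonlinear regression curves, with three biological experiments.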

T-ALL PDX (ALL-31) [10] = test: In vivo efficacy, conventional study, T-ALL PDX ALL-31 in NSG mice; design: species or system human; conditions: 25 mg/kg IP Days 0, 7, 14
B-ALL PDXs = test: Ex vivo cytotoxicity assay; format: cell-based, human
Outline: as §1

T-ALL PDX (ALL-8) [11] = test: In vivo dose response study, conventional, T-ALL PDX ALL-8 in NSG mice; design: species or system human
ALL-11/AKR1C3 [12] = test: Ex vivo cytotoxicity assay on ALL-11 PDX overexpressing AKR1C3; format: cell-based; conditions: Homo sapiens, 48 h
Outline: as §1

ALL-11/EV [13] = test: In vivo efficacy against ALL-11/EV in mice; design: species or system human; conditions: 25 mg/kg IP Days 0, 7, 14
Outline: (§2)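 Mice engrafted with the patient-derived xenograft were dosed IP and their peripheral blood % human CD45⁺ was monitored. An event was defined as huCD45⁺ >25% in PB. Event-free survival of treated and vehicle cohorts was compared as T-C and T/C. Studies used either n = 6 mice per treatment or single-mouse testing (n = 1).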

ALL-11/AKR1C3 [14] = test: In vivo efficacy against ALL-11/AKR1C3 in mice; design: species or system human; conditions: 25 mg/kg IP Days 0, 7, 14
Outline: as §2

Plasma protein binding [15] = format: in vitro ADME; conditions: mouse
25 T-ALL PDXs = test: In vivo single mouse trial; design: species or system human; conditions: 25 mg/kg IP Days 0, 7, 14
[16] = Preliminary tolerability studies in cynomolgus monkeys; format: in vivo, cynomolgus monkey
T-ALL PDXs = test: Ex vivo cytotoxicity assay; format: cell-based, human
Outline: as §1

[17] = ACHM-025 pharmacokinetic analysis of murine brain; format: in vivo; conditions: female, NSG, mouse, intraperitoneal, 25 mg/kg
T-ALL PDX (ALL-8) [18] = test: Histopathologic analysis of mouse skull and brain to assess tumor burden; format: in vivo, human; conditions: 10 mg/kg IP Days 0, 7, 14
[19] = ACHM-025 10 mg/kg IP Days 0, 7, 14, nelarabine 125 mg/kg IP Days 0–4, 14–18, alone or combined

CS(=O)(=O)OCCN(CCBr)c1c(C(=O)NCCOP(=O)(O)O)cc([N+](=O)[O-])cc1[N+](=O)[O-] [PR-104]
delay of leukemia progression (T-ALL PDX (ALL-8) [1]): 54.3 days | delay of leukemia progression (T-ALL PDX (ALL-31) [2]): 44.4 days

CN1CCN(S(=O)(=O)c2cc([N+](=O)[O-])ccc2N(CCOS(C)(=O)=O)CCOS(C)(=O)=O)CC1 [ACHM-025, ((2-((4-methylpiperazin-1-yl)sulfonyl)-4-nitrophenyl)azanediyl)bis(ethane-2,1-diyl) dimethanesulfonate]
human leukemia cells in the BM at Day 28 by flow cytometry (T-ALL PDX (ALL-8) [3]): no detectable human leukemia cells | EFS (median event free survival) (T-ALL PDX (ALL-8) [3]; [19]): 207 days | ORM (T-ALL PDX (ALL-8) [3]; [19]): MCRs | T-C (T-ALL PDX (ALL-8) [3]; [19]): 198 days | T/C (T-ALL PDX (ALL-8) [3]; [19]): 22.5 days | Tolerability [4]: well tolerated | MRD in BM samples at Day 28 (PCR-based assay) (T-ALL PDX (ALL-8) [5]): MRD positive | Cmax ([6]; Cmax): 1600 to 9300 nM | AUC(0-inf) ([6]; total plasma exposure (AUC0-inf)): 0.5 to 3.3 µM·h | fraction unbound at 5 µmol/L (Plasma protein binding [7]): 0.646 | human leukemia levels in the PB, BM and spleen at Day 28 (T-ALL PDX (ALL-8) [8]; ACHM-025 5 mg/kg IP Days 0, 7): undetectable levels | human leukemia cells in the murine PB (T-ALL PDX (ALL-8) [8]; ACHM-025 5 mg/kg IP Days 0, 7, for six consecutive weeks): < 1% | pIC50 (ALL-11/EV [9]): 5.90 | Median EFS (T-ALL PDX (ALL-31) [10]): > 332 days | human leukemia cells in the murine peripheral blood (PB) (T-ALL PDX (ALL-31) [10]): < 1% | mice that did not relapse over the >300-day observation period following the last treatment (T-ALL PDX (ALL-31) [10]): 3 out of 5 | time for which human leukemia cells in PB <1% was maintained (T-ALL PDX (ALL-31) [10]): 10 consecutive weeks | pIC50 (B-ALL PDXs; Homo sapiens, 48 h, read-out: Median IC50, median of 6 B-ALL PDXs, 48 h): 6.08 | ORM (T-ALL PDX (ALL-8) [11]; 10 mg/kg IP Days 0, 7, 14): MCRs | ORM (T-ALL PDX (ALL-8) [11]; 15 mg/kg IP Days 0, 7, 14): MCRs | ORM (T-ALL PDX (ALL-8) [11]; 25 mg/kg IP Days 0, 7, 14): MCRs | mice with no detectable human leukemia cells in the PB at 250 days after the last treatment (T-ALL PDX (ALL-8) [11]; 25 mg/kg IP Days 0, 7, 14): 5 out of 6 | human leukemia cells in the PB, BM, spleen, kidney or liver at Day 28 (T-ALL PDX (ALL-8) [11]; any of the three doses (10, 15 or 25 mg/kg)): no detectable human leukemia cells | pIC50 (ALL-11/AKR1C3 [12]): 7.88 | Treated EFS (ALL-11/EV [13]): 49.1 days | Treated EFS (ALL-11/AKR1C3 [14]): 104 days | fraction unbound at 5 µmol/L (Plasma protein binding [15]): 0.569 | PDXs that did not reach event during the 250 day monitoring period following the final treatment (25 T-ALL PDXs): 7/25 | single dose-limiting toxicity ([16]; 0.6 mg/kg): neutropenia | all other hematological, clinical chemistry, urinalysis and histopathology parameters ([16]; 2.0 mg/kg, the highest dose tested): within normal range | well tolerated doses ([16]; preliminary studies): ≤ 0.5 mg/kg | pIC50 (T-ALL PDXs; Homo sapiens, 48 h, read-out: Median IC50, median of 6 T-ALL PDXs, 48 h): 7.54 | concentration at 0.25 h [17]: 140 nM | leukemic infiltration of the calvarial bone marrow at Day 28 (H&E, TdT) (T-ALL PDX (ALL-8) [18]): no observable leukemic infiltration

CS(=O)(=O)OCCN(CCBr)c1c(C(=O)NCCO)cc([N+](=O)[O-])cc1[N+](=O)[O-] [PR-104A, reference compound]
pIC50 (B-ALL PDXs; read-out: Median IC50, median of B-ALL PDXs): 4.58 | pIC50 (T-ALL PDXs; read-out: Median IC50, median of T-ALL PDXs): 5.74

COc1nc(N)nc2c1ncn2[C@@H]1O[C@H](CO)[C@@H](O)[C@@H]1O [Nelarabine, nelarabine, reference compound]
EFS (median event free survival) (T-ALL PDX (ALL-8) [3]; [19]): 28.4 days | T-C (T-ALL PDX (ALL-8) [3]; [19]): 19.1 days | T/C (T-ALL PDX (ALL-8) [3]; [19]): 3.1 days | human leukemia levels in the PB, BM or spleen at Day 28 (T-ALL PDX (ALL-8) [3]; nelarabine 125 mg/kg IP Days 0–4, 14–18): did not significantly decrease
